High-throughput results (PubChem)
Cneo AK release: Cryptococcus neoformans cell lysis inducers, primary screen, AK release luminescence, single concentration; C. neoformans lysis, adenylate kinase release luminescence, 4 h; normalised: neutral wells 0, clomiphene wells 100; lysis activity, % at 15 µM; actives 0.2% (n = 360,000);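 active = mean lysis activity across replicates of at least 80%, whatever share of replicates individually reach that level; inactive = mean lysis activity below 80%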
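Material – Cryptococcus neoformans yeast cells · Quantity – 5 × 10^6 yeast cells/mL · Buffer or medium – YPD medium · Compound – single dose · Timing – 4 h static compound exposure, 37 °C, read 1 h post-reagent · Signal – adenylate kinase release luminescence · Read-out basis – lysis from increased AK signal · Benchmarks – Clomiphene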
PfHsp90 set2: growth inhibition of PfHsp90-expressing yeast, primary screen, antimalarial PfHsp90 inhibitor project, S. cerevisiae, BacTiter-Glo luminescence, single point, set 2; BacTiter-Glo ATP, 48 h; yeast lacking PDR1 and PDR3 efflux regulators; inhibition, % at 9.4 µM; actives 0.32% (n = 310,000); AID 504621, 2011;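 active = every replicate shows inhibition above about 80%, whatever the replicate mean, limit read from the data; inconclusive = mean inhibition reaches the set limit but some replicate falls short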;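 note: 0% = DMSO neutral controls and 100% = 20 µM radicicol positive controls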
DENV2 CPE: inhibitors of DENV2 cytopathic effect, primary screen, cell-based, plate reader, single concentration. DENV2-infected cells, cytopathic effect rescue. actives 1.7% (n = 350,000). AID 651640, 2012. CPE inhibition, % at 9.99 µM; in the data active = CPE inhibition above about 20%, passing the limit was not always enough; inconclusive = no clear call, values can overlap the other calls; tested in BHK-21 cells;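 note: 0% = median of neutral control wells and 100% = median of positive control wells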
rRNA inh HTS: reduced GFP signal of wild-type E. coli, primary screen, bacterial rRNA inhibitor project, GFP/RFP fluorescence, OD600, single point; actives 1.6% (n = 350,000); E. coli WT GFP vs humanized-ribosome RFP mutants, 24 h; active compounds read low; DMSO median 0, no signal -100; GFP signal change (wild-type ribosome), % (concentration not given with the values);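 active = significant combined selectivity score with lowered wild-type GFP, culture density cut under 30%, mutant RFP and density less affected; inactive = any of these conditions unmet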
S100A4 inh HTS: inhibitors of S100A4-myosin IIA peptide binding, primary screen, biochemical, fluorescence polarization, TAMRA-MyoIIA peptide; inhibition, % at 10.7 µM; AID 652163, 2013; actives 0.14% (n = 360,000);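 active = mean inhibition of at least 70% across replicates, with every replicate also reaching that level; inconclusive = mean inhibition reaches 70% but some replicates fall short; inactive = mean inhibition below 70%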
Target sequence (P26447 whole entry, looked up): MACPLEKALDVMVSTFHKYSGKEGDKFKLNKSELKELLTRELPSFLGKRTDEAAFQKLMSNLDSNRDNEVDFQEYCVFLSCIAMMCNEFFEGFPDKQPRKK
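incubation = readout 5 min after mixing, signal stable up to 60 min | system = S100A4 monomer protein | buffer or medium = HEPES pH 7.2 with CaCl2, KCl, NaCl, DTT, Triton | benchmarks = neutral control DMSO, positive control TFP | also added = fluorescent myosin IIA peptide, 5 nM | compound dosing = one concentration per compound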
AF4-AF9 inh: inhibitors of AF4 peptide binding to AF9, primary screen, biochemical, AlphaScreen, biotin-AF4 peptide, FLAG-AF9, single point; Protein AF-9 (Homo sapiens), P42568; inhibition, % at 10 µM; actives 0.47% (n = 350,000);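 active = every replicate reaching a set inhibition limit, whatever the replicate mean, cut at about 25% in these data; inconclusive = mean inhibition reaches that limit but some replicates miss it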;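 note: 0% = plate neutral control median and 100% = total signal loss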
Target sequence (P42568 whole entry, looked up): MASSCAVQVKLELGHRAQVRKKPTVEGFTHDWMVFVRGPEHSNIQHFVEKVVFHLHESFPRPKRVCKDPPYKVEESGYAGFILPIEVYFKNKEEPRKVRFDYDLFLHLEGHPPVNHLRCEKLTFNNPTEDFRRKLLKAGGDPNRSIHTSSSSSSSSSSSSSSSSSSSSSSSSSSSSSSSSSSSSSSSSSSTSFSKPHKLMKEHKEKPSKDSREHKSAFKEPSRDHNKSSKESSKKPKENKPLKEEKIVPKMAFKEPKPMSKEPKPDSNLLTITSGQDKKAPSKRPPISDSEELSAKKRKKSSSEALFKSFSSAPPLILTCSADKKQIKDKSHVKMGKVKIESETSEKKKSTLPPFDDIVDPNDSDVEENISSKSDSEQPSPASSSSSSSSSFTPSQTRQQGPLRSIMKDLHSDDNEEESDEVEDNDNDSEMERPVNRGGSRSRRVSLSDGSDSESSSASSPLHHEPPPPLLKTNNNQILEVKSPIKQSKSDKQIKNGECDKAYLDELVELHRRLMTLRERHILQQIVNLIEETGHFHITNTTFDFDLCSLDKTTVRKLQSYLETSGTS
Active calls of the source: *; ? = inconclusive; nt = no result given; + = active, no number; ! = a repeat was not active. Compounds with a hit are over-represented: about 3.2% of the library has one in this group of screens.

SMILES	Cneo AK release	PfHsp90 set2	DENV2 CPE	rRNA inh HTS	S100A4 inh HTS	AF4-AF9 inh
C[C@H]1CN([C@@H](C)CO)C(=O)CCCn2nncc2CO[C@H]1CN(C)S(=O)(=O)c1ccccc1F	4	nt	27*!	16	5	0
CCc1nnc(N/N=C/c2ccc(-c3ccc([N+](=O)[O-])cc3)o2)n1N	nt	-13	3	-37*	7	8
Cc1cccc(/C=c2\s/c(=C\C(=O)C(C)(C)C)[nH]c2=O)c1	nt	-47	nt	nt	nt	nt
CC1=Nc2ccccc2N=C(NC(=O)CSC(=S)N2CCCCC2)C1c1ccccc1 (configuration not stated)	nt	7	-4	-21*	1	6
O=C(NCCN1CCOCC1)C(=O)NCC1OCCN1S(=O)(=O)c1ccc(Cl)cc1 (configuration not stated)	0	nt	79*	5	9	0
Cc1ccc(S(=O)(=O)N(C)C[C@@H]2OCCCC[C@H](C)Oc3ccc(NS(=O)(=O)c4c(C)noc4C)cc3C(=O)N([C@H](C)CO)C[C@H]2C)cc1	3	nt	112*	3	-15	2
CC(C)NC(=O)Nc1ccc2c(c1)C(=O)N([C@H](C)CO)C[C@H](C)[C@H](CN(C)C(=O)Nc1ccccc1)OCCCC[C@H](C)O2	3	nt	13	3	7	-3
Cc1ccc(C23OCCN2CCn2nc4ccccc4c23)cc1 (configuration not stated)	-6	18	74*	0	-5	-7
CC(C)NC(=O)N(C)C[C@@H]1Oc2ncc(-c3ccccc3F)cc2C(=O)N([C@H](C)CO)C[C@H]1C	nt	nt	-11	2	-7	-2
COc1cccc(CN2CCNC(=O)C2CC(=O)NC2Cc3ccccc3C2)c1 (configuration not stated)	nt	8	2	12	-5	-3
Cc1ccc(S(=O)(=O)N(C)C[C@@H]2Oc3ccc(NS(=O)(=O)c4ccc(Cl)cc4)cc3CC(=O)N([C@@H](C)CO)C[C@@H]2C)cc1	100*	nt	?	-3	-4	-1
COc1cc(C(=O)Nc2nc3ccccc3[nH]2)ccc1OC(F)F	nt	-19	3	-58	-2	-1
CC(C)CC#Cc1cnc2c(c1)C(=O)N([C@H](C)CO)C[C@@H](C)[C@@H](CN(C)C(=O)c1ccc(F)cc1)O2	1	nt	21*	-1	5	0
COc1ccc(C#Cc2cnc3c(c2)C(=O)N([C@@H](C)CO)C[C@H](C)[C@H](CN(C)C(C)=O)O3)cc1	-1	nt	26*	2	-3	-10
O=C(C1CC1)N1CC(=O)N2[C@@H](CO)[C@H](c3ccc(C#CCc4ccccc4)cc3)[C@@H]2C1	nt	nt	45*	1	-4	0
Oc1ccccc1C=Nc1cccc2ccccc12	-4	24	-11	2	-4	-3
O=C1[C@@H](Oc2ccccc2)[C@@H](c2ccncc2)N1c1ccncc1	1	23	28*	7	5	1
Cc1ccc([C@H]2C[C@H](O)[C@@H](n3cc(-c4ccc(F)cc4)nn3)CN2C(=O)c2cccs2)cc1	1	nt	-2	-16	0	0
CCc1c(O)nc(SCC(=O)Nc2nc3ccccc3s2)n(C2CCCCC2)c1=O	-1	32	-5	-17*	-4	-2
O=C(Nc1cccc(F)c1)N[C@H]1CC[C@H](CCNS(=O)(=O)c2cccc(Cl)c2)O[C@@H]1CO	105*	nt	nt	1	-3	4
O=S(=O)(c1ccc(Cl)cc1)n1cccn1	nt	-3	?	11	4	-3
CN1C(=O)c2cc(NC(=O)c3cccs3)ccc2OC[C@H]2O[C@H](CC(=O)N3CCOCC3)CC[C@H]21	-1	nt	2	2	8	2
O=C(Nc1ccc(F)cc1)N1C[C@H]2[C@@H](c3ccccc31)[C@@H](CO)N2C(=O)c1ccc(F)cc1	-2	nt	6	0	1	-4
O=C(c1cccnc1)n1nc(NCc2ccccc2)nc1NCc1ccccc1	4	-48	3	-35*	-2	?
CC(=O)N(C)C[C@H]1Oc2ncc(C#Cc3ccccc3)cc2C(=O)N([C@@H](C)CO)C[C@@H]1C	0	nt	9	1	-6	-1
SMILES	Cneo AK release	PfHsp90 set2	DENV2 CPE	rRNA inh HTS	S100A4 inh HTS	AF4-AF9 inh
COc1ccc(-c2cnc3c(c2)C(=O)N([C@@H](C)CO)C[C@@H](C)[C@@H](CN(C)S(C)(=O)=O)O3)cc1	93*	nt	-2	4	11	-7
O=C(C[C@@H]1CC[C@@H]2[C@H](COC[C@H](O)CN2C(=O)c2ccc3c(c2)OCO3)O1)NC1Cc2ccccc2C1	-4	nt	3	0	-20	0
CC(C)(C=O)C1=CC(=O)c2ccccc2C1=O	nt	106*	5	-3	-2	6
O=C(C[C@H]1C=C[C@@H](NC(=O)CCN2CCCCC2)[C@H](CO)O1)Nc1ccc(-c2ccccc2)cc1	0	nt	4	-3	-7	6
CCOc1ccc(-n2c(SCC(N)=O)nnc2-c2cccnc2)cc1	nt	4	23*	3	-1	nt
COc1ccc2c3c([nH]c2c1)[C@@H](CO)N(C(=O)c1cnccn1)CC31CCN(S(C)(=O)=O)CC1	nt	nt	34*	5	-2	0
CCCCN1C(=O)C(CC(=O)NC2CC2)CC(C(=O)N(CC)CC)=C1C (configuration not stated)	-1	nt	23*	8	-2	-2
CO[C@H]1CN(C)C(=O)c2cc(NS(=O)(=O)CC(F)(F)F)ccc2OC[C@@H](C)N(CCC(F)(F)F)C[C@H]1C	12	nt	-9	0	2	0
Cc1ccc(-c2cnc3c(c2)C(=O)N([C@@H](C)CO)C[C@@H](C)[C@@H](CN(C)Cc2ccccc2C(=O)O)O3)cc1	1	nt	0	2	0	-1
O=S(=O)(c1cnc(Cl)c(Br)c1)N1CCc2ccccc21	-1	-21	-8	-1	1	1
COC(=O)C[C@H]1C[C@H]2c3cc(NC(=O)CC4CC4)ccc3O[C@H]2[C@@H](CO)O1	-3	nt	1	4	-7	-2
N=c1c(S(=O)(=O)c2ccccc2)cc2c(=O)n3ccccc3nc2n1Cc1ccco1	-2	-1	nt	nt	nt	nt
O=C(NC(=S)NCc1ccc(-c2nc3ccccc3s2)cc1)c1ccco1	nt	-8	nt	nt	nt	nt
C[C@@H]1CCCCO[C@@H](CN(C)CC2CC2)[C@@H](C)CN([C@H](C)CO)C(=O)c2cc(NC(=O)Nc3ccc4c(c3)OCO4)ccc2O1	-2	nt	-2	6	-31	19
